Nine molecules from ChEMBL document CHEMBL1914352, “Design, synthesis, docking, and biological evaluation of novel diazide-containing isoxazole- and pyrazole-based histone deacetylase probes” (J Med Chem, 2011) can be followed below.

Molecules are shown by their SMILES. The source made the active and inactive calls. The calls are words filed in the database; no cut-off is given here. Where only a bound is given, the exact number is not on record here.

Data set [1] addresses Histone deacetylase 3/Nuclear receptor corepressor 2 (HDAC3/NCoR2) (Homo sapiens, UniProt O15379). Kind of data set: Inhibition of human recombinant HDAC3/NCoR2 using fluorophore-conjugated substrate Boc-L-Lys(Ac)-AMC. The class given is protein-complex assay.
Data set [2] addresses Matrix metalloproteinase-14 (Homo sapiens, UniProt P50281). Briefly: Inhibition of MMP14.
The target of data set [3] is Stromelysin-1 (Homo sapiens, UniProt P08254). Kind of data set: Inhibition of MMP3.
Stromelysin-1, sequence (P08254 whole entry): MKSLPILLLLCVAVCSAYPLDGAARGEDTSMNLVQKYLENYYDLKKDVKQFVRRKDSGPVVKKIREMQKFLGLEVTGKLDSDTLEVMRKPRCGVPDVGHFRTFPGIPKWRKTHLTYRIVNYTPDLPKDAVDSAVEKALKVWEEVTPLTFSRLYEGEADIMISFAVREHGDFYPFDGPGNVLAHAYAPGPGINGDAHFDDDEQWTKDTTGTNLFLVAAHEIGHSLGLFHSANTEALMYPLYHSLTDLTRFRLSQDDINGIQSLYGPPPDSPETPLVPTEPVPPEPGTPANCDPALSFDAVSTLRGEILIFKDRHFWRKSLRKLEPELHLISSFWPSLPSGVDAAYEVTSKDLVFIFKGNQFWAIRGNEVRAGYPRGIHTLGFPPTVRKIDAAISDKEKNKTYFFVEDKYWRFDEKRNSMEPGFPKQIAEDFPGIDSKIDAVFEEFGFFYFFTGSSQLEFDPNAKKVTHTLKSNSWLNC
Data set [4] concerns the target T1, Histone deacetylase 8 (Homo sapiens, UniProt Q9BY41).
T1 sequence (Q9BY41 whole entry): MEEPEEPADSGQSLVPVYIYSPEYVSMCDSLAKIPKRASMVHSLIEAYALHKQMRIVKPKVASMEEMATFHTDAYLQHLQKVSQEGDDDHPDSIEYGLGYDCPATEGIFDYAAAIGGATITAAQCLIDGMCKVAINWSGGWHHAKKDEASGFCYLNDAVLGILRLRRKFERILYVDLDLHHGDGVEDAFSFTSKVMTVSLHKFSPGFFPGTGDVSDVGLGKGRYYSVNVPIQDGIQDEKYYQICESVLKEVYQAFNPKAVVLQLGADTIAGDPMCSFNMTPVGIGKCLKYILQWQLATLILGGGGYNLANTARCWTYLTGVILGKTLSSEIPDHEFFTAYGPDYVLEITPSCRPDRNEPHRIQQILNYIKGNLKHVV
Briefly: Inhibition of human recombinant HDAC8 using Fluor de Lys as substrate.

Data set [5] relates to SH-SY5Y. Briefly: cells. It is filed as functional, cell-based. As to conditions: Homo sapiens, 48 h.
Data set [6] relates to SH-SY5Y. Briefly: cells. To be noted: Homo sapiens, 24 h. It is filed as functional, cell-based.
Data set [7] relates to HeLa. Kind of data set: cells. The class given is functional, cell-based. As to conditions: Homo sapiens, 48 h.
Data set [8] relates to HeLa. Kind of data set: cells. It is filed as functional, cell-based. As to conditions: Homo sapiens, 72 h.
For data set [9], the system named is HepG2. Briefly: cells. To be noted: Homo sapiens, HepG2, 72 h. It is filed as functional, cell-based.
Data set [10] has as its system HeLa. Kind of data set: cells. It is filed as functional, cell-based. To be noted: Homo sapiens, 24 h.
The test system of data set [11] is HepG2. Kind of data set: cells. It is filed as functional, cell-based. To be noted: Homo sapiens, HepG2, 48 h.
Data set [12] concerns HepG2. Kind of data set: cells. It is filed as functional, cell-based. To be noted: Homo sapiens, HepG2, 24 h.
In data set [13] the test system is SH-SY5Y. Kind of data set: Neuroprotective activity against LY294002-induced stress in retinoic acid-differentiated human SH-SY5Y cells assessed as cell survival at 0.5 to 20 uM. It is filed as functional, cell-based. An outline of the steps:
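SH-SY5Y cells pre-differentiated with retinoic acid, seeded at 2×10^4 cells/well in 1% FBS medium with 5 µM retinoic acid. After 24 h, medium changed to phenol red free 1% FBS medium with 5 µM retinoic acid plus vehicle (DMSO) or 0.5–50 µM inhibitor (final), with or without 100 µM LY294002. Viability by XTT after 24 h. Expressed as percent survival relative to vehicle, four replicates ± SD. Analysed by one-way ANOVA with Dunnett's test.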

Data set [14] relates to SH-SY5Y. Briefly: Cytotoxicity against retinoic acid-differentiated human SH-SY5Y cells assessed as cell survival at 20 uM. It is filed as cell-based. Summed up:
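SH-SY5Y cells are differentiated for 7–8 days in 1% FBS medium with 10 µM retinoic acid, then seeded at 2×10^4 cells/well in 1% FBS medium with 5 µM RA. After 24 h they go into phenol-red-free 1% FBS/RA medium with DMSO or 0.5–50 µM inhibitor, without or with 100 µM LY294002, for 24 h. Readout: XTT viability as % survival vs vehicle, four replicates ± SD, one-way ANOVA with Dunnett.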

Data set [15] relates to SH-SY5Y. Kind of data set: cells. It is filed as functional, cell-based. As to conditions: Homo sapiens, 72 h.
Data set [16] deals with HepG2. Kind of data set: Induction of apoptosis in human HepG2 cells assessed as hyperacetylation of p53 after 24 hrs by Western blot analysis. The class given is functional, cell-based. An outline of the steps:
(§1)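 HepG2 cells are seeded at 2.7×10^5 cells/well in D7 medium (DMEM, 7% FBS), refed after 24 h, and after 1 h at 37 °C treated with DMSO or 1, 5 or 10 µM inhibitor. Lysis is in ice-cold 1% CHAPSO buffer (50 mM Hepes pH 7.4), 45 min at 4 °C. Immunoblots are probed for cleaved caspase 3 Asp175, acetyl-Lys373 p53, total p53 and GAPDH, detected by chemiluminescence, with band densitometry.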
In general terms: In western blotting, separated proteins are transferred to a membrane and probed.

Data set [17] relates to HepG2. Kind of data set: Induction of apoptosis in human HepG2 cells assessed as cleavage of caspase 3 at 1 to 10 uM after 24 hrs by Western blot analysis. It is filed as functional, cell-based. Summed up:
as §1

Data set [18] relates to HepG2. Kind of data set: Induction of apoptosis in human HepG2 cells assessed as hyperacetylation of p53 at 1 to 10 uM by Western blot analysis. The class given is functional, cell-based. Summed up: as §1
Data set [19] has as its system HepG2. Kind of data set: Induction of apoptosis in human HepG2 cells assessed as cleavage of caspase 3 at 1 to 10 uM after 14 hrs by Western blot analysis. It is filed as functional, cell-based. Summed up:
as §1

In data set [20] the target is T2, Histone deacetylase (Homo sapiens) (UniProt Q13547+O15379+Q9UBN7+Q92769+Q9UQL6+Q8WUI4+Q9BY41+Q96DB2+P56524+Q9UKV0+Q969S8). Kind of data set: Inhibition of HDAC in retinoic acid-differentiated human SH-SY5Y cells assessed as increase in histone H4 acetylation at 1 uM after 24 hrs by Western blot analysis in presence of 100 uM LY294002. The class given is cell-based.

Data set [21] deals with T2, Histone deacetylase (Homo sapiens). Briefly: Inhibition of HDAC in retinoic acid-differentiated human SH-SY5Y cells assessed as increase in histone H4 acetylation at 1 uM after 24 hrs by Western blot analysis. It is filed as cell-based.

Histone deacetylase 3/Nuclear receptor corepressor 2 (HDAC3/NCoR2), sequence (O15379 whole entry): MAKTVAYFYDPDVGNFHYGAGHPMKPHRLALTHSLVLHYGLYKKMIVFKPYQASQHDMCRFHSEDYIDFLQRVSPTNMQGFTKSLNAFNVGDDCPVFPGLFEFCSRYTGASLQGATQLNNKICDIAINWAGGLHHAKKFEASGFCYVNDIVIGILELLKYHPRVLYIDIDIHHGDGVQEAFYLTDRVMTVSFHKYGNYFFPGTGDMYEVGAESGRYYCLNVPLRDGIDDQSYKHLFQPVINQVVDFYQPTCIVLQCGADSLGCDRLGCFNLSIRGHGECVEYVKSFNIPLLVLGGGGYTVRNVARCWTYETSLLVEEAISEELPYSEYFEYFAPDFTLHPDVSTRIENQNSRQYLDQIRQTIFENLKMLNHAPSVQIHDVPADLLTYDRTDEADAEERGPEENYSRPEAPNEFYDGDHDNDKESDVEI
Histone deacetylase 3/Nuclear receptor corepressor 2 (HDAC3/NCoR2), sequence (Q9Y618 whole entry, further chain): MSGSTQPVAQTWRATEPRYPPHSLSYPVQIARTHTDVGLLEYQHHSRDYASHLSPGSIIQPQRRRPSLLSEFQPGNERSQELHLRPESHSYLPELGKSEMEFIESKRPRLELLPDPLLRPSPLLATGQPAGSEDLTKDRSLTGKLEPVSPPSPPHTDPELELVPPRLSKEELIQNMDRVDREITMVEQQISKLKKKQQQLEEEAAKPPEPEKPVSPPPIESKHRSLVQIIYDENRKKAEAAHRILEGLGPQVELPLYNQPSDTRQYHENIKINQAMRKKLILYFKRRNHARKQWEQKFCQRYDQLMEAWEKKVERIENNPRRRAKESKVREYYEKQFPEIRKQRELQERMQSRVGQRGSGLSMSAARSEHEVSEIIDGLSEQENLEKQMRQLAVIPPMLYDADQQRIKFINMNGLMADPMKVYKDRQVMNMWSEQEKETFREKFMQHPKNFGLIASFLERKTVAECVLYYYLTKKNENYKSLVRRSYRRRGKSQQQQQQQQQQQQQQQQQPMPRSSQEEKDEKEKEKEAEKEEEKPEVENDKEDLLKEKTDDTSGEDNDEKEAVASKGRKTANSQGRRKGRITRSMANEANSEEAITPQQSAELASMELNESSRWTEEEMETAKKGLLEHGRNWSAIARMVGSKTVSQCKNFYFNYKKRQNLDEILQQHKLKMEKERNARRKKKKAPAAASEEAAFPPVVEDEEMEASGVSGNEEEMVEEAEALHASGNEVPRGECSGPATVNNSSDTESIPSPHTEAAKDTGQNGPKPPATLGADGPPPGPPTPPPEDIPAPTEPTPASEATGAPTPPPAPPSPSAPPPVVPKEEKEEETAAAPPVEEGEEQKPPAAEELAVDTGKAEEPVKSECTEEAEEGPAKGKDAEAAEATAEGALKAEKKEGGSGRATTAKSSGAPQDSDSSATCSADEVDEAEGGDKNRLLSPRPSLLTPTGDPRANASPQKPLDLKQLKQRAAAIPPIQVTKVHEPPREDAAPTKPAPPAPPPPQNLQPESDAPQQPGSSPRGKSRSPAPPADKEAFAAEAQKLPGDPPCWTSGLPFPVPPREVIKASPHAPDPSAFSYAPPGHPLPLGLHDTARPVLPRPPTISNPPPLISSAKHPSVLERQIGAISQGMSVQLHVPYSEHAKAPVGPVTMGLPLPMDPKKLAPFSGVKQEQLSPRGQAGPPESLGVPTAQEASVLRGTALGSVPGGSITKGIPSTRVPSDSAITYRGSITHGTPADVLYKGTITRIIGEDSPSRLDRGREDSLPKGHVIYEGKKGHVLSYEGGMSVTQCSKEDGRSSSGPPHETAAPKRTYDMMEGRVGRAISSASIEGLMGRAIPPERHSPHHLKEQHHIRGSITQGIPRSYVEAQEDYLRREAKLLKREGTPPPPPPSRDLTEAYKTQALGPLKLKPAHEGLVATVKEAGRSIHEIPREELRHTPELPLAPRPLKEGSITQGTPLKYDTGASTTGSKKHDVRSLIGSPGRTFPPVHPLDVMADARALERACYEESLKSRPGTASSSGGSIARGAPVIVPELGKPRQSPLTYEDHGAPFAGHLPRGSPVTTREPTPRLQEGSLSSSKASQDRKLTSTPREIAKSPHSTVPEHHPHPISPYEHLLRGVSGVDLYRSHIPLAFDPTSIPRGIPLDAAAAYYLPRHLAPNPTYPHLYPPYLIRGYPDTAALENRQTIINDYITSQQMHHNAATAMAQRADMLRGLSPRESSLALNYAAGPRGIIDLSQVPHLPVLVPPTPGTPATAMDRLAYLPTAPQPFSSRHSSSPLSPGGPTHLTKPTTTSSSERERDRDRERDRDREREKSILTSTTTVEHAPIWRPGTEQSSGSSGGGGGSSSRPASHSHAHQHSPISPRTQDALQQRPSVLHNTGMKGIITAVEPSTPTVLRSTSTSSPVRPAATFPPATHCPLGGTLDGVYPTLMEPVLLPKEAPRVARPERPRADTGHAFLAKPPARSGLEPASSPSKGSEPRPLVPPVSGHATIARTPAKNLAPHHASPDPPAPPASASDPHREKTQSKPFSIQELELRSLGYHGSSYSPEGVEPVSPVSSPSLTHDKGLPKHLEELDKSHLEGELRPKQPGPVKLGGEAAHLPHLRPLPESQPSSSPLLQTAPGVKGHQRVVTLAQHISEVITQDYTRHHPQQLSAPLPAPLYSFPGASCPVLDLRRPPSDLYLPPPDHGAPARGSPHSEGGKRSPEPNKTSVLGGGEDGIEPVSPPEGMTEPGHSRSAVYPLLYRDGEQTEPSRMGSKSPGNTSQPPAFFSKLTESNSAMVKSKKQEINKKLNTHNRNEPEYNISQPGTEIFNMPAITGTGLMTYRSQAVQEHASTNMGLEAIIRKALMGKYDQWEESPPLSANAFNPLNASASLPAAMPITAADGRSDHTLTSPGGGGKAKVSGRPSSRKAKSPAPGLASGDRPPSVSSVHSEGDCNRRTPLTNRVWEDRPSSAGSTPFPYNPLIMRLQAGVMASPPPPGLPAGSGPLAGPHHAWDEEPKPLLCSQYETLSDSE

As for `[N-]=[N+]=NCc1cc(COc2ccc(NC(=O)CCCCCCC(=O)NO)cc2)cc(N=[N+]=[N-])c1`, in data set [1], the IC50 amounted to 1.48 µM.

With `CNC(=O)[C@H](Cc1c[nH]c2ccccc12)NC(=O)[C@@H](CC(=O)NO)CC(C)C` [ILOMASTAT], the IC50 in data set [2] was 0.00041 µM; in data set [3], 0.00762 µM.

Take `[N-]=[N+]=NCc1cc(N=[N+]=[N-])cc(C(=O)Nc2ccc(Cn3cc(NC(=O)CCCCCCC(=O)NO)cn3)cc2)c1`: the IC50 in data set [4] worked out at 0.487 µM; in data set [1], 0.432 µM.

Take `[N-]=[N+]=Nc1ccc(Cn2cc(NC(=O)CCCCCCC(=O)NO)cn2)cc1`: the EC50 in [5] is 23.6 µM; in data set [6], > 50 µM; in data set [7], 9.9 µM; in [8], 4.6 µM; in [9], 5.9 µM; in [10], 38.3 µM. The EC50 in [11] is 12.7 µM; in data set [12], > 50 µM; in [15], 23.1 µM. Also, the IC50 was 0.028 µM in data set [4] and 0.022 µM in [1]. Further, in [13], the result was inactive. For the same molecule, the Activity result in data set [14] is given as “Non-toxic”.

With `O=C(CCCCCCC(=O)Nc1cnn(Cc2ccc([N+](=O)[O-])cc2)c1)NO`, the IC50 in [4] worked out at 0.082 µM; in data set [1] it was 0.059 µM.

As to `O=C(CCCCCCC(=O)Nc1cnn(Cc2ccccc2)c1)NO`, the EC50 is 22.7 µM in data set [5]; > 50 µM in [6]; 10.6 µM in [7]; 5.5 µM in data set [8]; 5.5 µM in data set [9]; 46.6 µM in data set [10]. The EC50 in data set [11] is 12.6 µM; in data set [12], > 50 µM; in data set [15], 23.2 µM. Further, the figures for the half-inhibitory concentration (IC50) in data set [4] and in data set [1] were 0.076 µM and 0.044 µM, respectively. For the same molecule, the outcome in data set [13] was inactive. For the same molecule, the Activity result in [14] is given as “Non-toxic”.

For `O=C(CCCCCCC(=O)Nc1ccccc1)NO`, the outcome in data set [16] and in [18] was inactive. In addition, the outcome in [17] and in data set [19] was Active.

As for `CC(C)(C)OC(=O)Nc1ccc(Cn2cc(NC(=O)CCCCCCC(=O)NO)cn2)cc1`, the figures for the IC50 in data set [4] and in [1] were 0.147 µM and 0.191 µM, respectively.

Consider `[N-]=[N+]=Nc1ccc(-c2cc(C(=O)NCCCCCCC(=O)NO)no2)cc1`, for which the IC50 in data set [4] came to 0.707 µM; in data set [1] it was 0.073 µM. For the same molecule, the inhibition entry in data set [20] and in data set [21] was “Active” throughout.

A word on the IC50: it is the concentration that inhibits the measured activity by half. As usually defined, the EC50 is the concentration that produces a half-maximal response.
